# Screening results (PubChem BioAssay)
# Rows were chosen to be rich in hits. Some 0.63% of all compounds tested hit in one or more screens of this group.
# STK33 inh – blocks human STK33 kinase activity | Q9BYT3 | purified STK33, MBP phosphorylation, ADP-Glo luminescence | inhibition, % at 10 µM | 320,000 compounds, 0.073% hits;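 active = inhibition at or above 25%, using the most active replicate where run in duplicate; inactive = inhibition below 25%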
# Target sequence (Q9BYT3 whole entry, looked up): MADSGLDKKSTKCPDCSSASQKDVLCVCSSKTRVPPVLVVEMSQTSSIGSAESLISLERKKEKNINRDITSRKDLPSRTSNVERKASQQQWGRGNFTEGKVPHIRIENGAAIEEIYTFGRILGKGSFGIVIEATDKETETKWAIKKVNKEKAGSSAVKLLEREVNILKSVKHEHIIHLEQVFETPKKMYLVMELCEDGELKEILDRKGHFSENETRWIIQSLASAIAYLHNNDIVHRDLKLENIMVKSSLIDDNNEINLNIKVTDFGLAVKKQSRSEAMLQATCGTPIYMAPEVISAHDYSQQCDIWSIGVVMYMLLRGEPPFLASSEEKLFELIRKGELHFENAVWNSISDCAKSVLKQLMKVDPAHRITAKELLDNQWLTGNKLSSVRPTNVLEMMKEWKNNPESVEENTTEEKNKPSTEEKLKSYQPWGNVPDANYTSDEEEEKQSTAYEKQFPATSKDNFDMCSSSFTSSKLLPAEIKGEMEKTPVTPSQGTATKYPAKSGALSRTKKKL
# MT1-MMP act inh – inhibitors of human MT1-MMP activation | P50281 | HT1080 RFP-PRO-GFP cells, GFP/RFP ratio fluorescence, overnight; percent of plate control window, DMSO zero | GFP/RFP ratio change, % at 20 µM | 360,000 compounds, 0.061% hits | AID 651647;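 active = GFP/RFP ratio change of at least 30% with cell ATP level not reduced by more than half and red fluorescence within 50% of control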
#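 Compound: 20 µM single dose, 1% DMSO / System: HT1080 RFP-PRO-GFP cells / Controls: DMSO and RFP-L50D-GFP cell wells / Read-out basis: GFP/RFP fluorescence ratio / Schedule: overnight compound exposure at 37 °C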
# DSG3 Ab inh – blocks pemphigus antibody binding to human desmoglein-3; P32926; DSG3-coupled beads, scFv-anti-DSG3-GFP binding, flow cytometry; stronger effect = lower value; binding (percent of control), % at 10 µM; 310,000 compounds, 0.48% hits; AID 588358;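 active = binding more than 3 SD below its plate's average and above zero; inconclusive = below that plate limit but binding exactly zero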
# GSK3B inh – human GSK3beta kinase inhibition | P49841 | GST-GSK3beta kinase, ADP-Glo luminescence, 60 min; stronger effect = lower value | activity score (negative = inhibition), % at 10 µM | 300,000 compounds, 0.038% hits | AID 2097;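 active = more than half of replicate wells score below -50%, meaning over 50% inhibition versus plate controls; inconclusive = some replicates but at most half score below -50%; inactive = no replicate scores below -50%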
#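 Assay system: GST-fused GSK3beta enzyme, cell-free / Medium: Tris pH 7.5 buffer with MgCl2, DTT, BSA, heparin / Also added: peptide substrate plus 25 µM ATP (final) / Compound: 10 µM single point / Timing: kinase reaction with compound 60 min at room temperature / Detection: ADP-Glo luminescence / Benchmarks: DMSO neutral wells and GW8510 at 20 µM as positive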
# GSK3A inh – inhibitors of human GSK-3 alpha kinase; 320,000 compounds, 0.1% hits; ADP-Glo luminescence, 60 min; AID 2650; inhibition, % at 10 µM; P49840;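 active = more than half of replicates show inhibition above 20%; inconclusive = some but at most half of replicates above 20% inhibition; inactive = no replicate shows inhibition above 20%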;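 also: GST-tagged GSK-3 alpha with peptide substrate and 25 µM ATP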
# Numbers stand for hits; n = inactive; u = inconclusive; x = not tested or not shown.
SMILES,STK33 inh,MT1-MMP act inh,DSG3 Ab inh,GSK3B inh,GSK3A inh
c1nc(N2CCCCCC2)c2[nH]cnc2n1,n,n,n,n,n
O=C(NCc1cc(Cl)cc(Cl)c1)c1ccc2sc([C@H]3C[C@H](O)[C@@H](CO)O3)nc2c1,x,n,x,x,x
CN(C)c1ccc(-c2csc(C(O)c3cccc(Cl)c3)n2)cc1 (stereo unspecified),x,n,x,x,x
Brc1ccc(Nc2ncnc3[nH]ncc23)cc1,n,n,n,n,n
CC(C)(C)NS(=O)(=O)c1ccc(CCC(=O)Nc2ccc3c(c2)OCO3)cc1,n,n,-0.5,n,n
COc1cc(/C=N/n2c(-c3ccccc3)n[nH]c2=S)ccc1O,46,n,n,n,n
CCN(CC)CCNC(=O)c1ccc(NC(=O)C2CCN(c3ncnc4sc(C)c(C)c34)CC2)cc1,n,n,n,n,53
COc1ccc(C(=O)Nc2ccc3[nH]ccc3c2)cc1,n,n,n,n,n
CN(c1ccccc1C(=O)NC1CCCCC1)S(=O)(=O)c1ccccc1,n,n,x,n,n
CCOC(=O)Cc1nnc(NC(=O)COc2ccc(C)cc2)s1,27,n,u,n,n
Cc1c(Cl)cccc1NC(=S)N1CCN(c2ccc([N+](=O)[O-])cn2)CC1,n,n,90,n,n
COc1ccc(C2=Nc3ccccc3N(C(=O)c3ccc4ncccc4c3)C2C(=O)NC(C)(C)C)cc1 (stereo unspecified),x,n,x,x,x
CC(C)(C)C(=O)NC(=S)Nc1sc2c(c1C(N)=O)CCC2,n,n,n,n,69
COc1ccc(CCNC(=O)c2cc3ccc(Cl)cc3nc2N)cc1,x,n,x,x,x
O=[N+]([O-])c1ccc2cn[nH]c2c1,n,n,43,n,n
CCOC(=O)N/N=C/c1cn(CCCOc2ccc(C)cc2)c2ccccc12,n,n,-31,n,n
CC(C)CNC(=O)C(=O)NCc1ccccn1,n,n,15,n,n
Cc1ccccc1C(=O)Nc1nnc(S(=O)(=O)N2CCCCCC2)s1,n,n,-6.6,n,n
C/C(=N\NC(=O)c1ccccc1Cl)c1ccccn1,n,n,61,n,n
Cc1ccc(/C=N/NC(=O)C2CCN(Cc3ccc(F)cc3Cl)CC2)o1,n,n,n,n,n
O=C(Nc1ccccc1)c1cc(C2CCCCN2C(=O)OCCF)on1 (stereo unspecified),x,n,x,x,x
CCCCCCCCN1C(=O)[C@H](CC(=O)NCCCOCCCC)C[C@@]2(C(=O)OCC)CCCC=C12,x,n,x,x,x
COc1ccc(N2CCN(C(=O)c3sc4nc(-c5ccc(F)cc5)cn4c3C)CC2)cc1,n,n,27,n,n
COc1cc2c(cc1OC)C(c1ccc3c(c1)Cc1ccccc1-3)OC(=O)C2 (stereo unspecified),x,n,x,x,x
O=C(CCCCC(=O)Nc1ccccc1)Nc1ccccc1,n,n,n,n,n
SMILES,STK33 inh,MT1-MMP act inh,DSG3 Ab inh,GSK3B inh,GSK3A inh
Nc1nc(NCc2ccc(Cl)cc2)nc(NCCO)c1[N+](=O)[O-],n,n,n,n,n
Oc1ccc2c(c1)oc1cc(O)ccc12,n,n,n,n,53
Cc1cccc(OC(=O)NCCOC(=O)N(O)c2ccc(Cl)cc2)c1,n,n,-26,n,n
C[C@H]1CN([C@@H](C)CO)C(=O)c2cc(Br)cnc2O[C@H]1CN(C)S(=O)(=O)c1ccccc1F,x,n,n,x,x
Cc1nc2nc(-c3ccco3)[nH]n2c(=O)c1C,n,n,65.4,n,n
CCc1cc2cc(C)c(C)cc2nc1SCC(=O)Nc1cc(C)on1,n,n,59.9,n,n
COc1ccc(-c2cn3c(C)c(C(=O)Nc4cccc(NC(C)=O)c4)sc3n2)cc1,n,n,80,n,n
CCCc1cc(=O)oc2cc(OCC(=O)N3CCOCC3)c(Cl)cc12,n,n,n,n,n
Clc1ccc2nc(CSc3nnc(-c4c[nH]c5ccccc45)o3)cn2c1,x,n,42,x,x
O=c1cc(-c2ccc(O)cc2)oc2c(O)c(O)c(O)c(O)c12,n,n,58.2,x,n
O=C(CSc1nnc(-c2ccc(O)cc2)o1)Nc1cccc(O)c1,n,n,n,n,n
Cc1cc(C)n2c(NCc3ccccc3)c(-c3cc4ccccc4o3)nc2n1,x,n,x,x,x
CC(=O)c1cc2cccc(OC3(C)CCN(Cc4ccc(-c5ccccn5)cc4)C3)c2o1 (stereo unspecified),x,n,x,x,x
COc1c(C)oc2cc(O)ccc2c1=O,n,n,x,n,n
COC(=O)c1ccc(N)cc1O,n,n,u,n,n
CC(=O)Nc1ccc(NC(=O)CSc2nnc(-c3ccc4c(c3)OCO4)o2)cc1,n,n,-15,x,n
C=CCNc1nc(N)c(C(=O)c2ccc3c(c2)OCO3)s1,n,n,n,x,79
Fc1cccc(Nc2nc(-c3ccncc3)nc3ccccc23)c1,n,n,n,-75,n
CCOC(=O)N/N=C/c1cn(Cc2ccc(Cl)cc2)c2ccccc12,n,n,-28,n,n
COc1cc(/C=N/n2c(-c3n[nH]c4c3CCC4)n[nH]c2=S)ccc1O,40,n,n,n,n
COc1ccc(C(=O)Nc2ccc3oc(-c4cccnc4)nc3c2)cc1OC,n,n,n,n,n
CCC(C)Nc1nc(N)c([N+](=O)[O-])c(NCCO)n1 (stereo unspecified),n,n,n,n,73
Cc1ccc(S(=O)(=O)N2[C@H](CC(=O)Oc3ccccc3)OC[C@@H]2C(C)C)cc1,x,n,x,x,x
O=C(Cn1cnc2ccccc2c1=O)c1ccc(OC(F)F)cc1,n,n,39,n,n
COC(=O)C[C@H]1C=C[C@H](NC(=O)c2cccc(F)c2)[C@@H](CO)O1,x,n,x,x,x
SMILES,STK33 inh,MT1-MMP act inh,DSG3 Ab inh,GSK3B inh,GSK3A inh
O=C(CCC(=O)c1ccccc1)Nc1ccccc1,n,n,80,n,n
CC(=NNC(=S)Nc1ccc(C)cc1)c1ccccn1,x,n,n,x,x
CC(=O)Oc1ccc(Cn2c(C)c(C(=O)NC3CC3)sc2=O)cc1,x,n,x,x,x
N#C/C(=C/c1ccc(-c2ccccc2[N+](=O)[O-])o1)C(N)=O,n,n,n,n,n
Cc1nn(-c2ccccc2)c2[nH]c(=O)c(CNc3ccc(N4CCOCC4)cc3)cc12,n,n,76,n,n
CCc1nnc(NC(=O)CSc2nnc(-c3ccccc3NC(=O)c3ccccc3)o2)s1,n,n,n,n,n
CC(C)(C)C(=O)c1c(N)[nH]c(C(=O)c2ccccc2)c1-c1c(F)cccc1F,x,n,x,x,x
CN(/N=C/c1ccc(-c2ccc([N+](=O)[O-])cc2)o1)c1ccccc1,n,n,n,n,n
c1cncc(Nc2nc(-c3cccnc3)cs2)c1,34,n,n,n,n
